Screening data as filed in PubChem.
S1P4 agonist – agonists of human S1P4 receptor; S1P4-expressing cell line, agonist reporter assay; activation, % at 4.98 µM; 220,000 tested, 0.35% active; in the data active means activation above about 11%
S1P4 antag – antagonists of human S1P4 receptor; O95977; S1P4-expressing cells, antagonist mode, reporter read-out; inhibition, % at 4.98 µM; 220,000 tested, 0.26% active; in the data active means inhibition above about 29%
Calb biofilm kill – mixture kills Candida albicans biofilm cells. AID 1242. C. albicans biofilm persisters + clotrimazole, fluorescence viability; primary screen in compound mixtures of four per well. inhibition, % at 7.6 µM. 120,000 tested, 0.02% active;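 active means inhibition above 30.3% in the primary screen of four-compound pools, then above 30% when the compound was retested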;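 further: compounds exposed to preformed 24 h biofilms for 48 h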
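Test system: C. albicans CAF4-2 wild-type biofilms; buffer or medium: RPMI/MOPS medium, pH 7.0; schedule: 24 h biofilm formation, then 48 h compound exposure, 37 °C; detection: Alamar Blue fluorescence; measure: percent inhibition of biofilm viability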
S1P3 antag – antagonists of human S1P3 receptor. Q99500. CHO S1P3 NFAT-BLA reporter, FRET fluorescence, antagonist mode. inhibition, % at 4.98 µM. 170,000 tested, 0.27% active. AID 485;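 active means inhibition above the plate cutoff, the mean inhibition of test wells on that plate plus 3 SD, cut at about 28% in these data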;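 further: cells challenged with S1P at its EC80 of 0.8 µM; blue over green emission ratio from cleaved BLA substrate after 4 h stimulation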
Target sequence (Q99500 whole entry, looked up): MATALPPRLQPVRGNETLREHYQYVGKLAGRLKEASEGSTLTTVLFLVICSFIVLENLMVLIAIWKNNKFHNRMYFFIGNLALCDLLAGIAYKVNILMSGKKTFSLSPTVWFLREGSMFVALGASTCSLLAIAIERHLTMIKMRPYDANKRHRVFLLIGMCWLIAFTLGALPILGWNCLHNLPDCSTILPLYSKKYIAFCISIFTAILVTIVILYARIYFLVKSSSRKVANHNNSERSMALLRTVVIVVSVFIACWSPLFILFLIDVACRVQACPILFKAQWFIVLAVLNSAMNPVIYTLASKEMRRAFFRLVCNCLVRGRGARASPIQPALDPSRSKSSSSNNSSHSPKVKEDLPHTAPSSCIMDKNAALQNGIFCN
MDM2 E3 inh – Mdm2 E3 ligase (human) inhibition; Q00987; cell-based MDM2 ubiquitination luciferase reporter, 2 h; 0 = plate control, 100 = twice control, blank-subtracted; signal enhancement, % at 5 µM; 210,000 tested, 0.11% active; AID 1230;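 active means signal enhancement of 30% or more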;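 further: luminescence tracks abundance of the self-degrading MDM2-luciferase fusion protein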
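Material: Stable MDM2–luciferase fusion reporter cells | Amount: 2000 cells seeded into each well | Dosing: One concentration, 5 µM, with 0.2% DMSO | Incubation: 4 h cell settling then 2 h compound exposure, 37 °C | Measured by: Luciferase luminescence | Read-out basis: % enhancement relative to plate controls after blank subtraction | Benchmarks: Control and blank well means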
S1P4 antag cf – human S1P4 antagonism, confirmation; shares compounds with S1P4 antag; S1P4-expressing cell line, antagonist mode, reporter read-out; inhibition, % at 4.98 µM; 520 tested, 71% active; in the data active means inhibition above about 30%
S1P1 antagonist – human S1P1 antagonism as S1P4 antagonist counter-screen | shares compounds with S1P4 antag | cell-based S1P1 antagonist counterscreen, inhibition | inhibition, % at 4.98 µM | 520 tested, 37% active | AID 1564; in the data active means inhibition above about 40%;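 further: receptor stimulated with S1P near its EC80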
Numbers stand for hits; – = inactive; · = no result given. Shown are actives, neighbours in structure and some others; about 0.9% of the full set was active somewhere.

SMILES | S1P4 agonist | S1P4 antag | Calb biofilm kill | S1P3 antag | MDM2 E3 inh | S1P4 antag cf | S1P1 antagonist
CC(=O)Nc1ccc(SCC(=O)c2cc(C)n(C)c2C)cc1 | – | – | · | · | – | · | ·
CN(C(=O)C(Cl)Cl)c1ccc(OC(=O)c2ccco2)cc1 | – | 33 | – | – | · | 34 | –
Cc1cc(NC(=O)CSc2nnc(-c3c[nH]c4ccccc34)n2-c2ccc(Cl)cc2)no1 | – | – | · | · | – | · | ·
CC(=O)Nc1nc(=O)c2ccccc2s1 | – | – | · | – | – | · | ·
CN(C)C(CNc1ncnc2sc3c(c12)CCCC3)c1ccco1 (centres undefined) | – | – | – | – | – | · | ·
Cc1ccc(NC(=O)CN(C)C(=O)Cn2ncc(Cl)c(Cl)c2=O)cc1 | – | 82 | – | – | – | 106 | 79
CCCCC(CC)c1nnc(NC(=O)c2cccs2)s1 (centres undefined) | – | 29 | – | – | – | – | –
C=C1C(=O)C=C2CN(C(=O)c3ccccc3)[C@@](Cc3ccc(F)cc3)(C(=O)OC)[C@@H]12 | – | 60 | – | – | · | 119 | 143
O=C(Nc1ccc2c(c1)OCO2)N1CCOCC1 | – | – | · | – | – | · | ·
COc1ccc(-c2cc(C(F)(F)F)nc(S(C)(=O)=O)n2)cc1 | – | – | · | · | – | · | ·
CC(C)(C)C(=O)Cn1ncc(Cl)c(Cl)c1=O | – | 53 | – | – | – | 78 | –
COc1ccc(Nc2nc(C(=O)N3CCc4cc(OC)c(OC)cc4C3)cs2)cc1 | – | – | – | – | · | · | ·
CCCn1c(NC(=O)c2ccccc2)nc2ccccc21 | – | 29.5 | · | – | – | – | –
CCOc1ccc(NC(=O)Nc2cc(OCC(F)(F)F)cc(OCC(F)(F)F)c2)cc1 | – | 90 | – | – | – | 113 | –
COC(=O)CC1C(=O)NCCN1C(=O)CSc1nc2cc(Cl)ccc2o1 (centres undefined) | – | – | – | – | – | · | ·
CCCS(=O)(=O)c1nnnn1-c1cccc(OC)c1 | – | 38 | · | – | – | 111 | –
CCCCCC(=O)N/N=C(\C)c1ccc(N2CCCCC2)cc1 | – | – | – | – | – | · | ·
CCOC(=O)N1CCN(CC(=O)N2CCC(C(N)=O)CC2)CC1 | – | – | – | – | – | · | ·
CS(=O)(=O)c1nc(-c2ccc(F)cc2)cc(C(F)(F)F)n1 | – | 70 | – | – | – | 117 | –
CN1Cc2c(N3CCOCC3)nc3sc(C(=O)c4ccc(Br)cc4)c(N)c3c2CC1(C)C | – | 43 | – | – | – | 57 | 58
CCC(=O)Oc1ccc2c(c1)O/C(=C\c1ccco1)C2=O | – | 29.4 | – | – | – | 36.6 | –
OC(CNCCc1ccccc1)COc1ccc(OCC(O)CNCCc2ccccc2)cc1 (centres undefined) | – | 32 | – | – | – | 55 | –
CCOC(=O)C1=C(C)N=C2SC(C(=O)OC)=CC(=O)N2C1c1ccc(OC)cc1 (centres undefined) | – | 46 | – | – | – | – | –
CC(=O)Nc1cccc(NC(=S)Nc2ccc(F)cc2F)c1 | – | – | – | – | – | · | ·
CCN1C(=O)N/C(=C/c2ccc(C)o2)C1=O | – | – | – | – | – | · | ·
SMILES | S1P4 agonist | S1P4 antag | Calb biofilm kill | S1P3 antag | MDM2 E3 inh | S1P4 antag cf | S1P1 antagonist
CCOP(=O)(OCC)/C(C#N)=C/c1ccc([N+](=O)[O-])cc1 | – | – | – | – | – | · | ·
COc1ccccc1-c1noc(-c2ccccc2)n1 | – | – | · | – | – | · | ·
Cc1nc2ccccn2c1C(=O)NN | – | – | – | – | – | · | ·
Cc1cc(NC(=O)CSc2nc3ccsc3c(=O)n2CCCC(=O)NCCc2ccccc2)no1 | – | – | – | – | – | · | ·
COc1cccc(-n2nnnc2SCC(=O)Nc2ccc(C(C)=O)cc2)c1 | – | – | – | · | – | · | ·
O=C(Cn1cnc2ccccc2c1=O)Nc1ccc2c(c1)OCO2 | – | – | – | – | – | · | ·
O=C(Nc1nc(=O)c2ccccc2s1)c1ccccc1 | – | 36 | · | · | – | – | –
Nc1cccc(-n2nncc2-c2ccc(Cl)cc2)c1 | – | 32 | · | · | – | – | –
CC1=CC(C)(C)Nc2ccc(OC(=O)c3ccco3)cc21 | – | 30 | · | – | – | 56 | –
O=C(c1ccccc1)c1ccccc1N1C(=O)C=CC1=O | – | 38 | – | – | – | 104 | –
CN(C)S(=O)(=O)c1ccc(NC(=O)CCNC(=O)c2ccc([N+](=O)[O-])cc2)cc1 | – | – | – | – | – | · | ·
Oc1ccc(C2C=C(c3ccc(F)cc3)Nc3ncnn32)cc1 (centres undefined) | – | 42.5 | – | – | – | – | –
CCCC(=O)N1CCN(c2ccc(NC(=O)c3ccc([N+](=O)[O-])o3)cc2Cl)CC1 | – | 87.2 | – | – | – | 99.4 | 48.5
CC1CN(C2=NC(=O)/C(=C/c3ccncc3)S2)CC(C)O1 (centres undefined) | – | – | – | – | – | · | ·
CC(=O)Oc1ccc2c(c1)O/C(=C\c1ccncc1)C2=O | – | – | – | – | – | · | ·
C/C(=N\NC(=O)c1sccc1-n1cccc1)c1cccs1 | – | – | – | – | – | · | ·
COc1ccc(C2C=C(c3ccc(C)cc3)Nc3ncnn32)cc1 (centres undefined) | – | 29.2 | · | · | – | 43.3 | 43.6
CCc1cc(=O)oc2c(CN3CCCC3)c(O)c(Cl)cc12 | – | – | · | · | – | · | ·
COc1cc(/C=C2\CC/C(=C\c3cc(OC)c(OC)c(OC)c3)C2=O)cc(OC)c1OC | – | – | – | – | – | · | ·
Cc1nc2ccccc2n1CC(=O)N1CC(=O)Nc2ccccc21 | – | – | · | – | – | · | ·
CC(C)C(=O)N1CCN(c2ccc(NC(=O)c3ccc([N+](=O)[O-])o3)cc2)CC1 | – | 69.8 | – | – | – | 88.0 | 66.2
O=C(COC(=O)c1ccncc1)NCc1ccccc1 | – | – | · | – | – | · | ·
O=[N+]([O-])c1cc(Cl)c(O)c2ncccc12 | – | 31 | – | – | – | 62 | 55
CCOc1ccc(C(C)=O)cc1N1C(=O)C2C3C=CC(O3)C2C1=O (centres undefined) | – | 53 | · | – | – | – | –
Fc1ccc(Nc2nc(N/N=C/c3ccco3)nc(N3CCCCC3)n2)cc1 | – | – | – | – | – | · | ·
CCOC(=O)COc1ccccc1/C=C\[N+](=O)[O-] | – | 33 | – | – | – | 114 | 72
O=C(NC1CCCC1)C(c1ccncc1)N(Cc1ccco1)C(=O)c1ccc(-c2ccccc2)[nH]1 (centres undefined) | – | 47 | – | – | – | – | –
Cc1ccc(C(=O)Nc2nc3ccccc3n2CCN2CCCC2)cc1 | – | 30.5 | · | – | – | – | –
O=C(Cn1ncc(Cl)c(Cl)c1=O)c1ccc(Cl)cc1 | – | 44 | – | · | – | 107 | 63
CS(=O)(=O)c1nc(-c2cccs2)cc(C(F)(F)F)n1 | – | 39 | · | · | – | 119 | 41
